According to ChEMBL document CHEMBL3865814, “Chemical Constituents Isolated from the Root Bark of Cudrania tricuspidata and Their Potential Neuroprotective Effects” (J Nat Prod, 2016):

What was measured:
Format in all cases: functional, cell-based
[1] = Neuroprotective activity in human SH-SY5Y cells assessed as reduction in 1-methyl-4-phenylpyridinium ion-induced cell death after 48 hrs by MTT assay
In short: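 SH-SY5Y cells in DMEM with 10% heat-inactivated FBS and 1% penicillin/streptomycin were seeded at 2 × 10^4 cells/well for 24 h, then exposed to 2 mM MPP+ for 48 h. MTT (0.5 mg/mL in PBS) was added for 4 h at 37 °C, formazan dissolved in DMSO and absorbance read at 540 nm. EC50 is the concentration giving half-maximal protection, mean of triplicates.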

[2] = Neuroprotective activity in human SH-SY5Y cells assessed as reduction in oxygen glucose deprivation-induced cell death incubated for 16 hrs under hypoxic condition followed by incubation for 24 hrs under normoxic condition by MTT assay
In short: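 After 24 h plating (2 × 10^4/well, DMEM with 10% FBS and glucose), medium was switched to serum- and glucose-free RPMI and samples or vehicle added. Cells were held 16 h under 95% N2/5% CO2, then reoxygenated 24 h in RPMI with 10% FBS and glucose at 37 °C. Viability was by MTT at A540. EC50 is half-maximal protection, mean of triplicates.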

[3] = Neuroprotective activity in human SH-SY5Y cells assessed as reduction in 6-OHDA-induced cell death measured after 24 hrs by MTT assay
In short: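 Cells were seeded at 2 × 10^4 per well and grown 24 h in DMEM with 10% heat-inactivated FBS at 37 °C under 5% CO2. They were then co-treated with graded sample concentrations and 100 μM 6-OHDA for 24 h. Viability was by MTT (0.5 mg/mL, 4 h, 37 °C), DMSO solubilization and A540. EC50 is half-maximal protection, mean of triplicate determinations.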

Row | SMILES | EC50 [1] [µM] | EC50 [2] [µM] | EC50 [3] [µM]
1 | CC1Oc2cc(O)c3c(=O)c4c5c(c(O)cc4oc3c2C1(C)C)OC(C)(C)C=C5 (stereo not given) | > 50 | 3.5 | 
2 | CC1(C)C=Cc2c(c(O)cc3c(=O)c4c(O)c5c(cc4oc23)OC(CO)C5(C)C)O1 (stereo not given) | > 50 | 11.2 | 
3 | CC1Oc2cc3oc4c5c(c(O)cc4c(=O)c3c(O)c2C1(C)C)OC(C(C)(C)O)C5 (stereo not given) | > 50 | 6 | 
4 | CC(C)=CCc1c2c(c(O)c3c(=O)c4ccc(O)c(O)c4oc13)C(C)(C)C(C)O2 (stereo not given) | > 50 | 17.2 | 
5 | COCc1ccc(O)cc1 | > 50 | 7.9 | 
6 | O=c1ccoc2cc(O)cc(O)c12 |  |  | 1.9
7 | C=C(C)[C@@H]1CC[C@]2(C(=O)O)CC[C@]3(C)[C@H](CC[C@@H]4[C@@]5(C)CC[C@H](O)C(C)(C)[C@@H]5CC[C@]43C)[C@@H]12 [BETULINIC ACID] | 4.3 |  | 
8 | CC1(C)C=Cc2cc3ccc(=O)oc3cc2O1 [XANTHYLETIN] |  |  | 8
9 | CC(C)=CC1Oc2cc(O)ccc2-c2oc3cc4c(c(O)c3c(=O)c21)C=CC(C)(C)O4 (stereo not given) [CUDRAFLAVONE A] | > 50 | 13.5 | 15.5
10 | CC(C)=CCc1cc2ccc(=O)oc2cc1O [DEMETHYLSUBEROSIN] | 0.2 | 8.6 | 
11 | O=Cc1ccc(O)cc1 [4-HYDROXYBENZALDEHYDE] |  |  | 30.2
12 | C=C(C)C(=O)Cc1c(OC)c(O)cc2oc3c4c(cc(O)c3c(=O)c12)OC(CO)C4(C)C (stereo not given) | > 50 | 13.2 | 
13 | COc1cc(/C=C/C(=O)CC(=O)/C=C/c2ccc(O)c(OC)c2)ccc1O [CURCUMIN] |  |  | 6.2
14 | CC1Oc2cc3oc4c5c(c(O)cc4c(=O)c3c(O)c2C1(C)C)OC(C)(C)C(O)C5 (stereo not given) | > 50 | 23.6 | 
15 | C=C(C)C(O)Cc1c(OC)c(O)cc2oc3c4c(cc(O)c3c(=O)c12)OC(CO)C4(C)C (stereo not given) | > 50 | 28.5 | 
16 | CCCCCCCC/C=C\CCCCCCCC(=O)O [OLEIC ACID] |  |  | 9.5
17 | C=CC(C)(C)c1c(OC)cc(O)c2c(=O)c3c(CC(O)C(=C)C)c(O)c(O)cc3oc12 (stereo not given) | > 50 | 2.9 | 

Row | SMILES | EC50 [1] [µM] | EC50 [2] [µM] | EC50 [3] [µM]
18 | COC(=O)c1ccc(O)cc1O [METHYL 2,4-DIHYDROXYBENZOATE] | > 50 | 35.5 | 
19 | CC(C)=CCOc1c2ccoc2cc2oc(=O)ccc12 [ISOIMPERATORIN] | > 50 | 3.5 | 9.2
20 | COc1c(C(C)=O)ccc2c1C=CC(C)(C)O2 | > 50 | 22.3 | 
21 | C=CC(C)(C)c1c(OC)cc(O)c2c(=O)c3c(cc(O)c4oc(C(C)(C)O)cc43)oc12 | 10.3 | > 50 | 
22 | CC1(C)CC[C@]2(C)CC[C@]3(C)[C@H]4CC=C5[C@@H](CC[C@H](O)C5(C)C)[C@]4(C)CC[C@@]3(C)[C@@H]2C1 [GLUTINOL] |  |  | 12.9
23 | CC1(C)C=Cc2c(c(O)cc3oc4c5c(cc(O)c4c(=O)c23)OC(CO)C5(C)C)O1 (stereo not given) | > 50 | 8.9 | 
24 | CC(C)=CCc1c(O)c(O)cc2c(=O)c3c4c(c(O)cc3oc12)C(C)(C)C(C)O4 (stereo not given) | > 50 | 34.9 | 
25 | C=C1CC[C@H](O)C(C)(C)[C@@H]1CC/C(C)=C/CC/C=C(\C)CC/C=C(\C)CCC=C(C)C | > 50 | 6.5 | 7.2
26 | C=CC(C)(C)c1c(O)cc(O)c2c(=O)c3c4c(c(O)cc3oc12)O[C@@H](C(C)(C)O)C4 | > 50 | 12.2 | 
27 | C[C@H]1[C@H](C)CC[C@]2(C)CC[C@]3(C)C(=CC[C@@H]4[C@@]5(C)CC[C@H](O)C(C)(C)[C@@H]5CC[C@]43C)[C@H]12 | > 50 | 13.3 | 
28 | C=CC(C)(C)c1c(O)cc(O)c2c(=O)c3c4c(c(O)cc3oc12)OC(C)(C)C=C4 | > 50 | 33.3 | 
29 | CC(C)=CCOc1c2occc2cc2ccc(=O)oc12 [PENTOSALEN] | > 50 | 8.4 | 
30 | C=CC(C)(C)c1c(OC)cc(O)c2c(=O)c3c(CC=C(C)C)c(O)c(O)cc3oc12 [CUDRAXANTHONE D] | > 50 | 4.8 | 
31 | NCCC(=O)N[C@@H](Cc1c[nH]cn1)C(=O)O [CARNOSINE] |  | 3 | 
32 | CC(C)=CCc1c(O)c(O)cc2oc3c4c(cc(O)c3c(=O)c12)OC(C)C4(C)C (stereo not given) [CUDRATRICUSXANTHONE J] | 8.1 | > 50 | 
33 | CC1(C)CCc2cc(C3CC(=O)c4c(O)cc5c(c4O3)CCC(C)(C)O5)c(O)cc2O1 (stereo not given) |  |  | 9.1
